According to ChEMBL document CHEMBL3774321, “Systematic diversification of benzylidene heterocycles yields novel inhibitor scaffolds selective for Dyrk1A, Clk1 and CK2” (Eur J Med Chem, 2016):

Tests used:
[1] = biological target: T1, Phosphatidylinositol 4,5-bisphosphate 3-kinase catalytic subunit delta isoform (Homo sapiens) (UniProt O00329); assay: Inhibition of PI3K p110delta (unknown origin) at 5 uM relative to control
T1 sequence (whole entry): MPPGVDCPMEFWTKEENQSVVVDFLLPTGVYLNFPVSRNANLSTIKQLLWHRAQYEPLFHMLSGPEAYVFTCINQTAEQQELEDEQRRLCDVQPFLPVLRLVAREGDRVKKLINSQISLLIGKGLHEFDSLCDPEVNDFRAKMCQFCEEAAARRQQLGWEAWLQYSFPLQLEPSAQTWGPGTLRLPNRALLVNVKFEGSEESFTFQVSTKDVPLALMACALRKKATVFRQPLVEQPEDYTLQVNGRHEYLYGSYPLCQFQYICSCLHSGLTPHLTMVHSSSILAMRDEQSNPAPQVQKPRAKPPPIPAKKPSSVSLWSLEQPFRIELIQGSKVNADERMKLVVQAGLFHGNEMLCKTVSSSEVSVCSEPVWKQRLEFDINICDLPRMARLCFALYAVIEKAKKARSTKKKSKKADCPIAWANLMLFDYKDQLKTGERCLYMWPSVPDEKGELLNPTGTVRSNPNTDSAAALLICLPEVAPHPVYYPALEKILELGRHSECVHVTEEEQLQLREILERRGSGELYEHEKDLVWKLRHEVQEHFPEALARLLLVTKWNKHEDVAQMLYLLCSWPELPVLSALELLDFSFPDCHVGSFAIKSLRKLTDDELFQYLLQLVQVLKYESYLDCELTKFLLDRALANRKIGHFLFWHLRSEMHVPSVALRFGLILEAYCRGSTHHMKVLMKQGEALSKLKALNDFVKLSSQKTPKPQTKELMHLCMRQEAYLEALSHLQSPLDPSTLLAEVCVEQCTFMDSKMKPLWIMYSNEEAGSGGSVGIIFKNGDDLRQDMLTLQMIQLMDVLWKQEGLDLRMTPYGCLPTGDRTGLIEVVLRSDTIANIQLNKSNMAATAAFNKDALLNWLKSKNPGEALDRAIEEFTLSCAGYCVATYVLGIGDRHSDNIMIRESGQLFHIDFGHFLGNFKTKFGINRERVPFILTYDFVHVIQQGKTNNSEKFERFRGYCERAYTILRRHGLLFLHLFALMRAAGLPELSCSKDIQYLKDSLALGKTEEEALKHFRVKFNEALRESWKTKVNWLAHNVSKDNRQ

[2] = biological target: Dual specificity protein kinase CLK1 (Homo sapiens, UniProt P49759); assay: Inhibition of recombinant human GST-tagged CLK1 catalytic domain (129 to 484 residues) expressed in Escherichia coli using GRSRSRSRSRSRSRSR as substrate incubated for 15 mins in presence of [gamma-32P]ATP
Procedure, shortened: (§1)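 Purified recombinant kinase with 100 µM ATP. IC50 values are averages of at least two independent determinations.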

[3] = biological target: T2, Dual specificity tyrosine-phosphorylation-regulated kinase 1A (Homo sapiens, UniProt Q13627); assay: Inhibition of recombinant human N-terminal His6-tagged DYRK1A catalytic domain expressed in Escherichia coli BL21(DE3) cells using KKISGRLSPIMTEQ-NH2 as substrate incubated for 15 mins in presence of [gamma-32P]ATP
[4] = biological target: T3, Phosphatidylinositol 4,5-bisphosphate 3-kinase catalytic subunit alpha isoform (Homo sapiens, UniProt P42336); assay: Inhibition of PI3K p110alpha (unknown origin) at 5 uM relative to control
[5] = Half life in rat plasma at 1 uM by LC-MS/MS analysis; assay type: ADME, cell-free
Procedure, shortened: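 Pooled heparinized rat plasma incubated with 1 μM compound at 37 °C, sampled at 0, 5, 15, 30, 60 and 120 min. Reaction stopped with 5 volumes cold acetonitrile containing internal standard. Remaining compound quantified by LC-MS/MS. Half-life given as mean of two experiments.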

[6] = biological target: Epidermal growth factor receptor (Homo sapiens, UniProt P00533); assay: Inhibition of EGFR (unknown origin) incubated for 15 mins in presence of [gamma-32P]ATP; conditions: read-out: IC50
Procedure, shortened: (§2)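 Purified recombinant kinase assayed with 100 μM ATP. Values averaged from at least two independent determinations.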

[7] = biological target: Dual specificity tyrosine-phosphorylation-regulated kinase 1B (Homo sapiens, UniProt Q9Y463); assay: Inhibition of full length recombinant human GST-tagged DYRK1B expressed in insect cells using KKISGRLSPIMTEQ-NH2 as substrate incubated for 15 mins in presence of [gamma-32P]ATP
[8] = biological target: T4, Dual specificity tyrosine-phosphorylation-regulated kinase 2 (Homo sapiens, UniProt Q92630); assay: Inhibition of recombinant human N-terminal GST-tagged DYRK2 expressed in Escherichia coli BL21(DE3) cells using KKISGRLSPIMTEQ-NH2 as substrate incubated for 15 mins in presence of [gamma-32P]ATP; conditions: read-out: IC50; procedure, shortened: as §1
T4 sequence (Q92630 whole entry): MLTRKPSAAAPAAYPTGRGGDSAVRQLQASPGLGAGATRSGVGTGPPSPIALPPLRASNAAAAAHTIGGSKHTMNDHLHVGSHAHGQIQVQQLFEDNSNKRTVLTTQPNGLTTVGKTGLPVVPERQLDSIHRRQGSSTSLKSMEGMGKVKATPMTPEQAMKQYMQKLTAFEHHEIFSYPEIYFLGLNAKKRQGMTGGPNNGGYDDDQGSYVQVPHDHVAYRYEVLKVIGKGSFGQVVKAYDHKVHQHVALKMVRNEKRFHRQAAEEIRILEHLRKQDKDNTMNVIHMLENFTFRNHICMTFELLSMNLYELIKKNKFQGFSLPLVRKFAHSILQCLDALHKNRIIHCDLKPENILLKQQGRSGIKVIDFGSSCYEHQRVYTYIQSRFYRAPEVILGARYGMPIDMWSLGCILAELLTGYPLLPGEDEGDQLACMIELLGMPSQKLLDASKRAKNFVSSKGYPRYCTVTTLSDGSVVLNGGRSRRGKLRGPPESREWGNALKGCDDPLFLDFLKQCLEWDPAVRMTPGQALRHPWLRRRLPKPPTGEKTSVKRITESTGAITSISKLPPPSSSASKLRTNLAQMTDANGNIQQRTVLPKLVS

[9] = biological target: Protein kinase C beta type (Homo sapiens, UniProt P05771); assay: Inhibition of PKCbeta (unknown origin) incubated for 15 mins in presence of [gamma-32P]ATP; procedure, shortened: as §2
[10] = biological target: T2, Dual specificity tyrosine-phosphorylation-regulated kinase 1A; assay: Inhibition of tetracycline-inducible EGFP-DYRK1A (unknown origin) expressed in HEK293 cells coexpressing full length human EGFP-tau protein assessed as reduction in tau-Thr212 phosphorylation incubated overnight by immunoblotting assay
[11] = biological target: Casein kinase II (Homo sapiens, UniProt P19784+P67870+P68400); assay: Inhibition of CK2 (unknown origin) using RRRDDDSDDD-NH2 as susbtrate incubated for 15 mins in presence of [gamma-32P]ATP; assay type: protein-complex assay
[12] = biological target: T3, Phosphatidylinositol 4,5-bisphosphate 3-kinase catalytic subunit alpha isoform; assay: Inhibition of PI3K p110alpha (unknown origin)

Protein kinase C beta type, sequence (P05771 whole entry): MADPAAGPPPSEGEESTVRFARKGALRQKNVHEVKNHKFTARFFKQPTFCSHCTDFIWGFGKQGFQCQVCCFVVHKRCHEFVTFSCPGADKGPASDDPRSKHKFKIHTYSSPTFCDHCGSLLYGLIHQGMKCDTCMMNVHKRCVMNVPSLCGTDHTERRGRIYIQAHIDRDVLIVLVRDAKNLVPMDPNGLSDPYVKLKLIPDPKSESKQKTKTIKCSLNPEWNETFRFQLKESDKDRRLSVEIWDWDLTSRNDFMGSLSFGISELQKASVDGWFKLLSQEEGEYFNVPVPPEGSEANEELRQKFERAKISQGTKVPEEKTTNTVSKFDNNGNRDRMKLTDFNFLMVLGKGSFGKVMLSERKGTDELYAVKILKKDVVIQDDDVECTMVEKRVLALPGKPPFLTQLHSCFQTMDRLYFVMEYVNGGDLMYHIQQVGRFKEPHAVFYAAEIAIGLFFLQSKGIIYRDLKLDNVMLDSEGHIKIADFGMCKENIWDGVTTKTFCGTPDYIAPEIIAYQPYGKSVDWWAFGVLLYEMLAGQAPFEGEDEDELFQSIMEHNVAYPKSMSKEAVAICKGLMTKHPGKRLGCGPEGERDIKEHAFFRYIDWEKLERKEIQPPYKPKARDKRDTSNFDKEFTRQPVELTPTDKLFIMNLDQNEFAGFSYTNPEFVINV
T3 sequence (P42336 whole entry, canonical isoform): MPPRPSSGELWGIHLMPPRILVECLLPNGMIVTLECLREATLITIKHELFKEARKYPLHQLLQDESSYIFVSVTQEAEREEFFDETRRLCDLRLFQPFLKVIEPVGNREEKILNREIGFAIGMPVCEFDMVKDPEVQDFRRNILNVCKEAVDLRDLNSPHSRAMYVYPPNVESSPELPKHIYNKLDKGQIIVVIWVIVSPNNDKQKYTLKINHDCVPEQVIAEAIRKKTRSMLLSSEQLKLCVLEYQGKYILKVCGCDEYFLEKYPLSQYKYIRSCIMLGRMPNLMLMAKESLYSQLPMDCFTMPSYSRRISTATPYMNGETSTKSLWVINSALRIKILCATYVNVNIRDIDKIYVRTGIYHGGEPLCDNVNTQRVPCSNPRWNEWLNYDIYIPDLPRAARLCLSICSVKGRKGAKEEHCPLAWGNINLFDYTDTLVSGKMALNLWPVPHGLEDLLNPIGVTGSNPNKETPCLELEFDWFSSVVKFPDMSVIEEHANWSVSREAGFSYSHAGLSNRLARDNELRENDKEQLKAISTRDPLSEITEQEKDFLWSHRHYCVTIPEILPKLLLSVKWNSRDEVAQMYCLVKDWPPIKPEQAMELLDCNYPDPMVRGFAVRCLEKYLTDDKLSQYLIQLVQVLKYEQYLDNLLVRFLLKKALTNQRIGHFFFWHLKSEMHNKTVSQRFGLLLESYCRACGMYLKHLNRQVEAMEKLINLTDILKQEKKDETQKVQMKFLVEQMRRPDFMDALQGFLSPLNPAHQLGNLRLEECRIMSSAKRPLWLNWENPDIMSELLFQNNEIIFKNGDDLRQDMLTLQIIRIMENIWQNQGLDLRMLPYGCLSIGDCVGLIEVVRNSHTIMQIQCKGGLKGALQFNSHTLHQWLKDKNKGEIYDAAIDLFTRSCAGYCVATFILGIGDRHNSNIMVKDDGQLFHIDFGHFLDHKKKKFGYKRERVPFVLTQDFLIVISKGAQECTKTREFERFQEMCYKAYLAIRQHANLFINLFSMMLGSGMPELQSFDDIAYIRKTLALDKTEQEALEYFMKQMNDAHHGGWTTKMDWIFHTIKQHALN
Epidermal growth factor receptor, sequence (P00533 whole entry): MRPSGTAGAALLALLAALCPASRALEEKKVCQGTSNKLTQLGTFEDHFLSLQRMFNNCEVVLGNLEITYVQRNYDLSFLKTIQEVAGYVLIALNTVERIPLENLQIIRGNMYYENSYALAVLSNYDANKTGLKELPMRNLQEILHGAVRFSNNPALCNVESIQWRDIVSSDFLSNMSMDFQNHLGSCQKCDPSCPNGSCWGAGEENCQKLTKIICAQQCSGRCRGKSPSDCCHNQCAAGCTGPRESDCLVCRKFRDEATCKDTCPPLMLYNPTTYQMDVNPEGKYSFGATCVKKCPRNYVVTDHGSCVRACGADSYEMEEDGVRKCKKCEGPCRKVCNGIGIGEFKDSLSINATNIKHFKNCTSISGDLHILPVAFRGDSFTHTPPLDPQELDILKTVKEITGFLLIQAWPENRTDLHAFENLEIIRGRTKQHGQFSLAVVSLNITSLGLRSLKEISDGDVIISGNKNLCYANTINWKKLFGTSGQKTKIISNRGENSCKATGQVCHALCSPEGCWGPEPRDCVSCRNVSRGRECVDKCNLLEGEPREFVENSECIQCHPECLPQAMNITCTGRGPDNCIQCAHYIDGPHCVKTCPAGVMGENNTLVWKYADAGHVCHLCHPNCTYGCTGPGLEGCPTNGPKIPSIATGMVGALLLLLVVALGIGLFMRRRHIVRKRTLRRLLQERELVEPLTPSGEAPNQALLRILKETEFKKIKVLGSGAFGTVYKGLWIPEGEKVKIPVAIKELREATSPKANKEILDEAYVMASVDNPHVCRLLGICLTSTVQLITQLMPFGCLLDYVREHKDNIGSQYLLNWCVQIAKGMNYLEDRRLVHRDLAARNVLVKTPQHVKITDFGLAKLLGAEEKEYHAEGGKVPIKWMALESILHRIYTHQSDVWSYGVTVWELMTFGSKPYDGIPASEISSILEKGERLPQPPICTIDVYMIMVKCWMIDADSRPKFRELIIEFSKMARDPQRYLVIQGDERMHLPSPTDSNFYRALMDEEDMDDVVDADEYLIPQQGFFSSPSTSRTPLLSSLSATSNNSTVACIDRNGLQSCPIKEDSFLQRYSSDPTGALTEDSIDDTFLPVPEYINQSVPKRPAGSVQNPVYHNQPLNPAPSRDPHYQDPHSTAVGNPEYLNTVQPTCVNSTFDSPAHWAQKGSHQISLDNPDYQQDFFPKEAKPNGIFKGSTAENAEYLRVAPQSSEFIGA
Casein kinase II, sequence (P67870 whole entry, canonical isoform): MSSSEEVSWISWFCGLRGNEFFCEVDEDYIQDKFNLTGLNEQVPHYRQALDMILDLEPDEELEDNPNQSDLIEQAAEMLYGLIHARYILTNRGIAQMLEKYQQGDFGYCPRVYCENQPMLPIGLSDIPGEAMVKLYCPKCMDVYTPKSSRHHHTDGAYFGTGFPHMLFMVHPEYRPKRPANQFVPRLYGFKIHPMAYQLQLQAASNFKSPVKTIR
Casein kinase II, sequence (P68400 whole entry, canonical isoform): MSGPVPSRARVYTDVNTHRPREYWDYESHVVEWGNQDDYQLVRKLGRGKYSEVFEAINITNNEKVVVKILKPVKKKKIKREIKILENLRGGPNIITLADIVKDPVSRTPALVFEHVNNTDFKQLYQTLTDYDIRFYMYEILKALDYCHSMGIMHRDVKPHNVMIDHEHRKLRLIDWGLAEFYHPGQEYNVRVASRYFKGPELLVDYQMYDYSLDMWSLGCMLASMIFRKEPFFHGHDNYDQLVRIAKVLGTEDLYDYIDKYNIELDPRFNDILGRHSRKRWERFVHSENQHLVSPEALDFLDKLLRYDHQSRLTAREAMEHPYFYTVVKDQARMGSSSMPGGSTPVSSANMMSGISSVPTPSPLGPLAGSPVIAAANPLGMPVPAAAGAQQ
Casein kinase II, sequence (P19784 whole entry, canonical isoform): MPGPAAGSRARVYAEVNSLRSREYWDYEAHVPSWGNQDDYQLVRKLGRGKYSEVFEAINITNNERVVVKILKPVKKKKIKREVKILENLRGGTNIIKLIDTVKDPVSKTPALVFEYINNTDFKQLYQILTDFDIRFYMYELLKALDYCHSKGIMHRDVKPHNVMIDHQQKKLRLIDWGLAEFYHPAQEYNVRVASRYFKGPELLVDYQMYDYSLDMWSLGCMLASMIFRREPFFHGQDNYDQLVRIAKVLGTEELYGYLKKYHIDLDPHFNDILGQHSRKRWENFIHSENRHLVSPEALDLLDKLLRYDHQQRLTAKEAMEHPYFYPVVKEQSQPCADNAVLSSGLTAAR
Dual specificity protein kinase CLK1, sequence (P49759 whole entry, the tested form may be a part): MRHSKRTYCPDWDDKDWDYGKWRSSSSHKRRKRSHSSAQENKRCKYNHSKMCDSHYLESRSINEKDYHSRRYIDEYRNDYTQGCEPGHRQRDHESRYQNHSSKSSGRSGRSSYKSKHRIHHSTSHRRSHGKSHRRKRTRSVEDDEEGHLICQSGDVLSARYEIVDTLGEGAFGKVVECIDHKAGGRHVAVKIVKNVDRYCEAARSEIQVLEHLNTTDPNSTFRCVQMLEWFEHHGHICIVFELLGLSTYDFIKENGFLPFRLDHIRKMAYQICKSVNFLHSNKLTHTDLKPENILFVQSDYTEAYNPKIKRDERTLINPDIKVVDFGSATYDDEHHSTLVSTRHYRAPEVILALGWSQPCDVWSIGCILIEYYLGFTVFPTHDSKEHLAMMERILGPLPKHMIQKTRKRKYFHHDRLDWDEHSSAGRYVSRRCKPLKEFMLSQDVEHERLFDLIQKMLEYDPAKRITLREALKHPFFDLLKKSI
Dual specificity tyrosine-phosphorylation-regulated kinase 1B, sequence (Q9Y463 whole entry): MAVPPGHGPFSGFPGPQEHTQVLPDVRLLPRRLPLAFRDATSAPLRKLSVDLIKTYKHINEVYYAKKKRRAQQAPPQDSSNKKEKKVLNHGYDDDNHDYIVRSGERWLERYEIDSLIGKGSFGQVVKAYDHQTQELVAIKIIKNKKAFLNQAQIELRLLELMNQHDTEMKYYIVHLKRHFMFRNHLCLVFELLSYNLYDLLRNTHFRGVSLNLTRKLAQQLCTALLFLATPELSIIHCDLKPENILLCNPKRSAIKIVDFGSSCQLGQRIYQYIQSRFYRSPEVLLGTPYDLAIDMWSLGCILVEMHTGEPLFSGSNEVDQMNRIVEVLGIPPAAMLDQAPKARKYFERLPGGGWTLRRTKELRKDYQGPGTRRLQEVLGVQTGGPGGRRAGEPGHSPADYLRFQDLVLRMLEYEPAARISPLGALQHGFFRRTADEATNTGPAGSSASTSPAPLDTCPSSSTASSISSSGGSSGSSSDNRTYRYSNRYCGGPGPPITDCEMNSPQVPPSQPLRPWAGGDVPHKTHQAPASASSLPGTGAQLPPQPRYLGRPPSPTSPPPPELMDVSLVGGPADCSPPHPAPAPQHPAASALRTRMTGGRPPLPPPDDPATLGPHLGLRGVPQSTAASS

Structure (SMILES)	inhibition [1] [%]	IC50 [2] [nM]	IC50 [3] [nM]	inhibition [4] [%]	half-life at 1 µM [5] [h]	IC50 [6] [nM]	IC50 [7] [nM]	IC50 [8] [nM]	IC50 [9]	IC50 [10] [nM]	IC50 [11] [nM]	IC50 [12] [nM]	IC50 ([9]; read-out: IC50) [nM]
O=C1OCC/C1=C\c1ccc2ncsc2c1	77	> 10000	130	90	3.1	> 10000	1050	60	Not Active	200	> 10000		
O=C1NC(=S)S/C1=C\c1ccc2ncccc2c1		200	20			> 10000	60	60		1400	40	2.6	> 10000
O=C1NC(=S)S/C1=C\c1ccc2ncsc2c1		100	40		1.68	> 10000	70	200		2100	60	2.2	9200
CC1C/C(=C\c2ccc3c(c2)CCO3)C(=O)O1 (configuration not stated)	73	> 10000	170	84	> 2	> 10000	2640	430	Not Active	2100	> 10000	650	
